# A selection: hits, their analogues and other compounds. The true share with any hit is near 4.5%.
# OX1R antag-1: OX1R (HCRTR1) antagonists, primary screen, fluorescence, CHO/OX1R cells, Fluo-8 calcium, orexin A. hit rate 0.43% among 330,000. Fluo-8 calcium fluorescence. inhibition, % at 5 µM. Orexin/Hypocretin receptor type 1 (Homo sapiens), O43613;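 active means inhibition above its plate's threshold, mean inhibition of all tested compounds on the plate plus 3 SD, cut at about 37% in these data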;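 further: 0% = orexin A challenge wells and 100% = SB-334867-A antagonist wells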
# GPR7 antagonist: GPR7 receptor antagonists, primary screen, cell-based, fluorescence, single concentration. AID 1861, 2009. hit rate 1.1% among 290,000. GPR7-expressing cells, fluorescence antagonist assay. Neuropeptides B/W receptor type 1 (Homo sapiens), P48145. inhibition, % at 4.4 µM; in the data active means inhibition above about 16%, passing the limit was not always enough;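 further: cells stimulated with the agonist NPW; 0% = agonist with vehicle and 100% = vehicle without agonist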
# Target sequence (P48145 whole entry, looked up): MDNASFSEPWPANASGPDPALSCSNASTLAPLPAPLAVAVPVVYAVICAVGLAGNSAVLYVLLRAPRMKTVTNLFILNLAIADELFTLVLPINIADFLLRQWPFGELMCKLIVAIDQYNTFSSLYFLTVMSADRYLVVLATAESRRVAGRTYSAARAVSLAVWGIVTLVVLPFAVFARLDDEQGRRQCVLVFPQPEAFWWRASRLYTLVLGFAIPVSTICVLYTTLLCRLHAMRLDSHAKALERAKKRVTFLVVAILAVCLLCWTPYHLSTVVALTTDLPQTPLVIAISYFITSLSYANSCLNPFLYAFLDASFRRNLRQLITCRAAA
# TAAR1 agonist: human TAAR1 agonists, primary screen, Fluo-8 calcium fluorescence, CHO RD-HGA16 cells; Trace amine-associated receptor 1 (Homo sapiens), Q96RJ0; vehicle wells 0%, saturating PEA agonist 100%; activation, % at 3 µM; hit rate 0.99% among 360,000; AID 624467, 2012;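 active means activation above the mean activation of all test compounds in the run plus 3 SD, cut at about 38% in these data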
# Target sequence (Q96RJ0 whole entry, looked up): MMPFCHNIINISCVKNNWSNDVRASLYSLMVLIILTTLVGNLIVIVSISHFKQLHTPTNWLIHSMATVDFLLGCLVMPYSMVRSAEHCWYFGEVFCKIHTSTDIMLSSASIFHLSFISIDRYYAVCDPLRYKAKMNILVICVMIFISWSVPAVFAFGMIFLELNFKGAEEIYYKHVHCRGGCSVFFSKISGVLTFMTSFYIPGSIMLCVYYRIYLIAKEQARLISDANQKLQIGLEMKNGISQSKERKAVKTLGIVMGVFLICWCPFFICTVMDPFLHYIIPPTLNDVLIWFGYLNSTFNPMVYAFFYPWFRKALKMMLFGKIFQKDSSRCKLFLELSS
#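 Test system: RD-HGA16 (CHO) cells co-expressing Gα16 and hTAAR1; dosing: one-point dosing at 3 µM (nominal); timing: 17-24 h seeding, 75 min 37 °C dye, 30 min RT; signal: kinetic Fluo-8 calcium fluorescence; read-out basis: % activation relative to PEA EC100 response; controls: DMSO and PEA EC100; replicates: n 1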
# OX1R antag-2: antagonists of human orexin 1 receptor (OX1R). Orexin/Hypocretin receptor type 1 (Homo sapiens), O43613. OX1R-expressing cells, FRET antagonist read-out. inhibition, % at 6.6 µM. hit rate 1.8% among 330,000; in the data active means inhibition mostly above about 38%, no sharp cut-off; inactive means mostly below about 40%;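 further: 0% = agonist challenge alone and 100% = reference antagonist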
# TAAR1 antagonist: human TAAR1 antagonists, primary screen, Fluo-8 calcium fluorescence, CHO RD-HGA16 cells. hit rate 1.5% among 360,000. antagonist. Trace amine-associated receptor 1 (Homo sapiens), Q96RJ0. inhibition, % at 3 µM. AID 624466, 2012;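 active means inhibition above a per-plate cutoff, the mean inhibition of test compounds on that plate plus 3 SD, cut at about 49% in these data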;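 further: 0% = DMSO plus EC80 beta-PEA response and 100% = DMSO alone without agonist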
#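 System: CHO RD-HGA16 cells bearing hTAAR1. Reagent: EC80 β-phenethylamine stimulus. Schedule: seeding 17-24 h prior, 75-min 37 °C, 30-min RT dye loading. Signal: Fluo-8 intracellular calcium dye fluorescence, real-time kinetic reads. Read-out: % inhibition from peak post-agonist over basal fluorescence ratio. Benchmarks: vehicle wells and EC80 agonist wells. Replicates: n of 1.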
# CHO parental Ca: ATP-evoked calcium signal inhibitors, parental CHO, primary screen, counter-screen for OX1R antagonist project, cell-based, fluorescence, Fluo-8 calcium dye; parental CHO-K1, ATP-induced calcium, Fluo-8 fluorescence; inhibition, % at 5.6 µM; hit rate 0.63% among 330,000;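 active means inhibition above that plate's mean sample inhibition plus 3 SD, cut at about 26% in these data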;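 further: 0% = ATP-challenged DMSO wells and 100% = DMSO wells without ATP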
#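 test system = CHO parental line | reagent = ATP stimulus | measured by = intracellular calcium via Fluo-8 no-wash fluorescent dye | control set = ATP and no-ATP DMSO wells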
# GPR7 antag conf: GPR7 receptor antagonists, confirmation, cell-based, fluorescence, single concentration. shares compounds with GPR7 antagonist. GPR7-expressing cells, calcium fluorescence antagonist mode. inhibition, % at 4.4 µM. hit rate 52% among 2,400; in the data active means inhibition above about 24%;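 further: stimulated with the GPR7 agonist NPW; 0% = agonist plus vehicle and 100% = vehicle alone without agonist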
# MCHR1 antag: MCHR1 antagonists in cells, counter-screen for GPR7 antagonist project, cell-based, fluorescence, human; shares compounds with GPR7 antagonist; MCHR1-expressing cells, fluorescence antagonist assay; inhibition, % at 4.4 µM; hit rate 62% among 2,400; in the data active means inhibition above about 22%;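 further: 0% = vehicle with agonist and 100% = vehicle without agonist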
# An asterisk follows results filed as active; . = not tested or not shown.
SMILES,OX1R antag-1,GPR7 antagonist,TAAR1 agonist,OX1R antag-2,TAAR1 antagonist,CHO parental Ca,GPR7 antag conf,MCHR1 antag
COC(=O)c1ccc(-c2nc3cc(N)ccc3o2)cc1,-18,61*,8,17,10,-12,-12,18
C[C@@H]1CCCCCCCCC(=O)OCCN[C@H](C)CCCCCCCCC(=O)OCCN[C@H](C)CCCCCCCCC(=O)OCCN1,-18,.,.,7,.,-30,.,.
Cc1ccc(C)c(NC(=O)CN(C)C(=O)c2ccccc2OCc2c(C)noc2C)c1,-6,.,2,-4,0,-10,.,.
Cc1nc2cc(NC(=O)c3ccc(S(=O)(=O)N(C)c4ccccc4)cc3)ccc2o1,14,45*,13,16,51*,21,63*,81*
COc1ccc(OC)c(C(c2nnnn2C2CCCC2)N2CCN(c3ccccc3)CC2)c1 (stereo unspecified),-13,31*,0,17,4,-18,24*,41*
O=C(O)[C@H]1CCCC[C@H]1C(=O)Nc1ccc(S(=O)(=O)N2CCCCC2)cc1,-7,23*,0,18,-3,8,-17,-5
CCN(CC)S(=O)(=O)c1cccc(NC(=O)CCSc2ccc(Cl)cc2)c1,10,3,4,6,24,48*,.,.
CC(=O)[C@@]1(O)[C@H](C)CC2C3CC=C4CC(OP(=O)(O)O)CC[C@]4(C)C3CC[C@@]21C (stereo partly specified),-9,28*,1,0,-6,-7,-7,8
Cc1ccc2c(c1)C(c1ccccc1)N(C(=O)c1cccc([N+](=O)[O-])c1)CC(=O)N2 (stereo unspecified),-14,6,7,3,6,-11,.,.
C=C(CCC(=O)c1ccccc1)C(=O)c1ccccc1,4,46*,0,13,0,-3,86*,78*
CCOC(=O)N1CN(C(=O)OCC)CN(C(=O)OCC)C1,-32,18*,4,11,-2,3,-12,-7
COC(CNS(=O)(=O)c1ccc(S(=O)(=O)NC2CC2)cc1)OC,.,-13,10,.,-5,.,.,.
N#Cc1cccc(NC(=O)COc2ccc(-n3ccnc3)cc2)c1,8,24*,8,25,22,23*,4,44*
CC1=C(C(=O)OC2CCC(C)CC2)C(c2ccc(O)c([N+](=O)[O-])c2)NC(=O)N1 (stereo unspecified),-17,-22,2,14,-35,-9,.,.
N#CC1=C(N)Oc2cc(N)ccc2C1c1ccc(F)cc1F (stereo unspecified),11,34*,12,22,-4,1,9,21
CC1=C(C)C(=O)N(CCC(=O)O)C1=O,-3,1,1,18,-9,-3,.,.
CCN1CCN(c2ccc(S(=O)(=O)N3CCCCC3)cc2NC(=O)Cc2c(F)cccc2Cl)CC1,-36,-7,6,-5,-15,-12,.,.
CCN(CC(=O)Nc1c(F)cccc1F)C(=O)c1cc(S(=O)(=O)N(CC)CC)ccc1N1CCCCC1,-34,29*,3,16,-14,-35,32*,26*
Cc1c(Cl)cccc1NC(=O)C1=COCCO1,-6,.,1,9,-24,9,.,.
Cc1[nH]nc2c1C(c1cccs1)C(C#N)=C(N)O2 (stereo unspecified),0,40*,0,18,23,-6,5,6
CCNS(=O)(=O)c1ccc(NC(=S)NCc2ccco2)cc1,11,0,4,11,20,2,.,.
CC1(c2cccc(Br)c2)NC(=O)N(CC(=O)N2CCc3ccccc32)C1=O (stereo unspecified),-15,.,6,6,7,-1,.,.
O=C(O)CCCCN1C(=O)C=CC1=O,.,.,1,.,-17,.,.,.
CCc1ccc(Nc2n[n+](-c3ccccc3)c(-c3ccc(N(CC)CC)cc3)s2)cc1,29,62*,50*,25,50*,45*,88*,83*
O=C(Nc1nc(-c2cccs2)cs1)c1cc2ccccc2oc1=O,.,-5,.,.,.,.,.,.
SMILES,OX1R antag-1,GPR7 antagonist,TAAR1 agonist,OX1R antag-2,TAAR1 antagonist,CHO parental Ca,GPR7 antag conf,MCHR1 antag
Clc1ccc2c(c1)C(N1CCNCC1)Cc1ccccc1S2 (stereo unspecified),-15,28*,.,-2,.,-1,53*,65*
CC(=O)O[C@H]1C=C[C@@H](C#Cc2ccc(C(C)(C)C)cc2)O[C@@H]1COC(=O)Nc1ccccc1,.,.,0,.,-2,.,.,.
CC(C)CCNC(=O)NC(=O)CN1C(=O)NC2(CCCCC2)C1=O,-18,24*,1,15,-8,-15,-8,-2
O=C(c1cc(COc2ccc(F)c(F)c2)on1)N1CCN(C2CCCCC2)C(=O)C1,8,27*,15,14,26,19,11,4
Clc1ccc(-c2ccc(C=Nc3ccc(N4CCOCC4)cc3)o2)c(Cl)c1,-9,-4,30,20,-25,-13,.,.
O=C(Nc1nc2c(s1)CN(Cc1ccccc1)CC2)C1CCC1,-22,4,2,12,-3,-22,.,.
COC(=O)c1sc(NC(=O)CN2CCN(c3cccc(Cl)c3)CC2)c(C(=O)OC)c1C,.,.,0,.,-14,.,.,.
COc1cc(C(=S)N2CCOCC2)ccc1OC(=O)c1ccc(Br)cc1,.,42*,12,.,75*,.,66*,81*
Nc1nonc1-n1nnc(C(=O)N/N=C/c2ccccn2)c1-c1ccccc1,.,-12,7,.,-14,.,.,.
Cc1cc(Cl)ccc1OC(C)C(=O)Nc1ccc(S(=O)(=O)N2CCOCC2)cc1 (stereo unspecified),12,35*,23,-7,31,14,24,26*

# Compound activity as filed in PubChem BioAssay.
